# Source: PubChem BioAssay (several laboratories)
# In the library only some 1.6% were active in any assay of this set; here they are far more common.
# Platelet DG rel: inhibitors of platelet dense granule secretion, primary screen, cell-based, MLPCN, human platelets; human platelet-rich plasma, SFLLRN dense granule ATP release, luminescence; inhibition, %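 (compounds screened at 7.5 µM in platelet-rich plasma)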; hit rate 0.22% among 300,000; AID 1663, 2009;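 active = mean replicate score, as percent of positive control, at or above 50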
# FLuc act counter: FLuc activators, initial screening, artefact control for FLuc-dependent activation tests, biochemical, ATPlite luminescence | activation factor at 10 µM | 200,000 tested, under 10 active | Luciferin 4-monooxygenase (Photinus pyralis), P08659 | ATPlite luciferase biochemical, 10 min; 0 = ATP-free wells, 1 = DMSO control;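 active = luciferase activation factor, scaled between plate controls, of at least 2 with compound at 10 µM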
# Target sequence (P08659 whole entry, looked up): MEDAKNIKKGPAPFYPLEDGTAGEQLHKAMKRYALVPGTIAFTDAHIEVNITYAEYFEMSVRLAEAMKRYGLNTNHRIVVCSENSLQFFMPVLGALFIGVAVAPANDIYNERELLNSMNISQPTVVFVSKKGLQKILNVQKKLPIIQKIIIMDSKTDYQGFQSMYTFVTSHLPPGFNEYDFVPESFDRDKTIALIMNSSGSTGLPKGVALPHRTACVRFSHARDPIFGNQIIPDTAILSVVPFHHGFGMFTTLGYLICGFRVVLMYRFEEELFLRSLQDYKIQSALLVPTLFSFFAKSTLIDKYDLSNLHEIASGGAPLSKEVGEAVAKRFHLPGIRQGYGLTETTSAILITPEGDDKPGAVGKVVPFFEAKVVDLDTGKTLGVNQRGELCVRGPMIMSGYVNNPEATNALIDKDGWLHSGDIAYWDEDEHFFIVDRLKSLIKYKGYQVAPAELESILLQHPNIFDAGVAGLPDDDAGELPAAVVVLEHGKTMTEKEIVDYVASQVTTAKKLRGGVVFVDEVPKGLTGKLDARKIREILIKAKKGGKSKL
#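 Assay system: Luciferase/luciferin reagent mix; Medium: PBS as buffer for the ATP substrate; Dosing: test compounds dosed from 2 mM stocks in 100% DMSO; Times: 10 min, room temperature; Signal: luminescence from luciferase reaction; Read-out: luciferase activation; Controls: No-ATP low control, compound-free enzyme-plus-ATP high control.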
# C8 TRAIL sens: viability loss with TRAIL in NB7+C8 cells, primary screen, TRAIL sensitizer project, cell-based, ATPlite luminescence | AID 624354, 2012 | hit rate 1% among 360,000 | inhibition (viability loss, TRAIL sensitization), % at 10 µM;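 active = compounds causing at least 50% loss of cell viability in the single-dose screen, relative to plate controls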
# FLuc inh counter: firefly luciferase enzyme inhibitors, primary screen, artefact control for luciferase-based inhibitor screens, biochemical, luminescence, ATPLite; AID 1006, 2008; inhibition, % at 10 µM; hit rate 1.5% among 200,000; 10 min;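 active = inhibition above about 50% when tested at 10 µM, limit read from the data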
# PPC-1+TRAIL kill: compounds killing PPC-1 cancer cells with TRAIL present, primary screen, TRAIL potentiator project, ATPLite luminescence, uHTS. PPC-1 cells + TRAIL, ATPLite viability luminescence. cell killing (% activity), % at 4 µM or 5 µM. hit rate 0.41% among 220,000. AID 1443, 2008;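 active = cell killing above 50% in the first pass at 4 µM, then a duplicate retest at 5 µM averaging 50% or more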;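 also: plate controls were cells with TRAIL plus DMSO for no effect and medium-only wells lacking cells for full effect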
# Numbers without * were called inactive; ? = inconclusive; . = no result shown.
SMILES,Platelet DG rel,FLuc act counter,C8 TRAIL sens,FLuc inh counter,PPC-1+TRAIL kill
CCCCCCCCN1C(=O)[C@H](CC(=O)NCc2cccc(C(F)(F)F)c2)C[C@@]2(C(=O)OC)CC(C)(C)CC=C12,.,.,3,.,.
COc1cc(OC)cc(-c2nnc(Nc3nc4c(F)cccc4s3)o2)c1,14,1,-1,2,20
Cc1ccc2[nH]c(=O)c(C(c3nnnn3C3CCCC3)N(Cc3cccnc3)Cc3ccco3)cc2c1 (stereo not drawn),7,1.1,-6,-6,-20
CCC(=O)Nc1sc(C(=O)Nc2ccccc2F)c(C)c1C(=O)OC,-3,1.1,40,-9,.
C=CCNc1nc2ccccc2c(=O)[nH]1,8,1,-3,-3,-4
Cc1cccc2sc(NNC(=O)c3ccc(S(=O)(=O)N4CC(C)CC(C)C4)cc3)nc12 (stereo not drawn),0,1.1,66*,-9,27
COCCn1nnnc1C(c1cc2cc(C)ccc2[nH]c1=O)N1CCN(C2CCCCC2)CC1 (stereo not drawn),11,1,0,-1,23
Oc1ccc(/C=N/Nc2nccnc2Cl)cc1,98*,0.7,-13,28,25
O=C(NC1CCCCC1)c1n[nH]c2c1CCCCC2,.,.,78*,.,.
O=C(Nc1nc2cc3c(cc2s1)OCCO3)c1ccc([N+](=O)[O-])o1,11,.,69*,.,.
CCc1nc2c(OCCC3CCCCC3)cccn2c1N(C=O)Cc1ccccc1,.,.,29,.,.
O=C(C#Cc1cccc([N+](=O)[O-])c1)c1ccccc1,-1,1,83*,0,9
COc1cccc(/C=N/Nc2cc(Cl)nc(C)n2)c1O,5,0.5,9,54*,26
O=C(/C=C/Nc1cccc(F)c1)c1ccco1,13,0.2,27,76*,7
CC(OC(=O)c1cc(O)c2ccccc2c1O)C(=O)Nc1ccc(C(N)=O)cc1 (stereo not drawn),3,.,57*,.,.
Nc1nc(N)c2cc(CNc3ccc(Cl)c(Cl)c3)ccc2n1,.,.,95*,.,.
Cc1ccc(C(=O)Nc2ccc(N3CCCCC3)cc2)cc1,.,.,47,.,.
COc1ccc(NC(=O)C2Cc3c(-c4cccc(F)c4)ccnc3O2)cn1 (stereo not drawn),.,.,19,.,.
Nc1c(Cl)ncnc1N/N=C/c1ccc(O)cc1,72*,.,40,.,8
CCN(CC)c1ccc(C(=O)NNC(=O)CCl)cc1,2,1,5,1,5
N#Cc1nc(Nc2cccc(Cl)c2)c2ncn(C3CCCC3)c2n1,.,.,52*,.,.
COc1ccc(-c2csc(NC(=O)C3CCN(c4ncnc5sc(C)c(C)c45)CC3)n2)cc1OC,-10,.,69*,.,.
CCCCCCOC(=O)c1ccc(N)cc1,4,.,-8,.,-7
COC(=O)[C@@H](Cc1ccccc1)NC(=O)/C=C/[C@H]1O[C@@H](n2cnc3c(NC(=O)c4ccccc4)ncnc32)[C@H](O)[C@@H]1O,.,.,5,.,.
CCOc1ccc(-c2nc(CCl)cs2)cc1,?,0.3,14,70*,24
SMILES,Platelet DG rel,FLuc act counter,C8 TRAIL sens,FLuc inh counter,PPC-1+TRAIL kill
COc1ccc(C2=C(N)c3ccccc3C2=O)cc1,0,0.4,47,57*,39
CCOC(=O)C1CCCN(C(=O)c2oc3ccccc3c2C)CC1 (stereo not drawn),.,.,-1,.,.
COc1ccc(/C=C2/Sc3ccc(C(=O)NCCN4CCCCCC4)cc3NC2=O)cc1,3,.,79*,.,.
N#C/C(=C(/O)c1ccc([N+](=O)[O-])s1)c1nc2ccccc2[nH]1,8,.,44*,.,26
Nc1ncnc2c1ncn2[C@@H]1O[C@H](C(=O)NCCCN2CCCC2=O)[C@@H](O)[C@H]1O,.,.,1,.,.
O=C(Nc1ccc(NC(=O)c2ccccc2F)cn1)c1ccco1,15,.,54*,.,.
CCN1CCN(Cc2ccc(NC(=O)c3ccc(C)c(NC(=O)c4cncc(-c5cccs5)c4)c3)cc2C(F)(F)F)CC1,.,.,70*,.,.
O=C(Cn1ncc(Cl)c(Cl)c1=O)NC1CCS(=O)(=O)C1 (stereo not drawn),-3,.,4,.,-1
CC[n+]1c(/C=C/c2c[nH]c3ccccc23)ccc2cc(C)ccc21,.,0.8,.,16,92*
CC[n+]1c(/C=C/N(C)c2ccccc2)oc2ccc(Cl)cc21,-6,1,20,-1,7
CC(C)(C)OC(=O)N1CCC[C@@H]1C(=O)N1CCC[C@@H]1C(=O)NCc1ccccc1Cl,.,.,1,.,.
Cc1cc(-c2nnc(CCC(=O)NC(C)c3cccc4ccccc34)o2)no1 (stereo not drawn),50*,1.1,-20,-7,13
Cn1cc(S(=O)(=O)CC(=O)N2CCCc3ccccc32)c2ccccc21,-1,1.1,65*,-8,37
COc1cc(/C=C/c2cc(C(=O)O)c3ccccc3n2)cc(OC)c1O,-11,0.6,-1,38,35
O=C(O)/C=C/c1ccc2ccccc2n1,-3,1,0,-4,20
O=S1(=O)CC(N2CCN(CC3CC3)CC2)CN1C1CCCCC1 (stereo not drawn),.,.,-18,.,.
CCc1nc2ccc(C(=O)NCCCn3ccnc3)cn2c1N(C)Cc1ccc(N(C)C)cc1,.,.,-9,.,.
CC1C(=O)N(Cc2cn(Cc3ccco3)nn2)CCS(=O)(=O)N1Cc1ccc(-c2ccccc2C(F)(F)F)cc1 (stereo not drawn),.,.,-17,.,.
O=C(COc1ccc(Cl)cc1Cl)Nc1ccccc1F,9,.,58*,.,.
COc1ccc2cc(-c3ccccc3F)ncc2c1,.,.,53*,.,.
CCCNC(=O)C1(C)CCN(C(=O)c2ccc(OC(F)F)cc2)C1 (stereo not drawn),.,.,-8,.,.
Cc1cc(-c2nnc(CCC(=O)NC(C)c3ccccc3Cl)o2)no1 (stereo not drawn),8,1,-1,-5,26
CC1CCC(NC(=O)COC(=O)CSc2ccc(C(N)=O)cc2[N+](=O)[O-])CC1 (stereo not drawn),-2,.,12,.,.
c1cc(-c2cc3cc(N4CCOCC4)ccc3o2)cs1,5,.,79*,.,.
Cc1cc(N/N=C/c2ccc(O)cc2O)nc(-n2nc(C)cc2C)n1,1,0.9,36,5,55*
SMILES,Platelet DG rel,FLuc act counter,C8 TRAIL sens,FLuc inh counter,PPC-1+TRAIL kill
O=C(CSc1nnc(NC(=O)c2c(F)cccc2F)s1)NCC1CCCO1 (stereo not drawn),-3,.,-3,.,.
Clc1ccc(-c2cn3ccccc3n2)cc1,11,.,44,.,.
COC(=O)c1cc(NC(=O)/C=C/c2ccc3c(c2)OCO3)cc(C(=O)OC)c1,-10,1.1,-3,-5,14
CN(C)c1ccc(/C=N/n2ncc3ccccc32)cc1,7,0.4,51*,60*,43
Cn1c(N=Nc2ccc(N3CCOCC3)cc2)[n+](C)c2ccccc21,31,0.4,39,59*,-8
O=S1(=O)CCOC[C@H](Cc2ccccc2)N1Cc1cccc(C(F)(F)F)c1,0,.,8,.,.
C(=Cc1c[nH]c2ccccc12)c1ccc2ccccc2n1,.,.,71*,.,.
S=C(c1ccc(-c2ccc(Br)cc2)o1)N1CCOCC1,-5,.,16,.,14
O=C(/C=C/[C@H]1O[C@@H](n2cnc3c(NC(=O)c4ccccc4)ncnc32)[C@H](O)[C@@H]1O)NCC1CCCO1 (stereo partly drawn),.,.,54*,.,.
CCC(C)(C)C1CCc2[nH]nc(C(=O)NC3CCCC3)c2C1 (stereo not drawn),.,.,13,.,.
